ChEMBL document CHEMBL1127568, “A new series of PDGF receptor tyrosine kinase inhibitors: 3-substituted quinoline derivatives” (J Med Chem, 1994)

Assays:
[1] = molecular target: T1, Platelet-derived growth factor receptor (Homo sapiens, UniProt P09619+P16234); experiment: Inhibition of human PDGF receptor phosphorylation; 0.015-0.025; type: protein-complex assay
Outline: (§1)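 PDGF receptor from NIH 3T3 cell lysates (cells made quiescent 24 h in 0.5% calf serum), stimulated with 10 ng/mL PDGF for 30 min at 4 °C and immunoprecipitated on Protein A beads. Each compound ran in at least two dose-response assays.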

[2] = molecular target: Epidermal growth factor receptor (Homo sapiens, UniProt P00533); experiment: Concentration required to inhibit phosphorylation of isolated human epidermal growth factor tyrosine kinase receptor by 50%
Chain of Epidermal growth factor receptor (P00533 whole entry): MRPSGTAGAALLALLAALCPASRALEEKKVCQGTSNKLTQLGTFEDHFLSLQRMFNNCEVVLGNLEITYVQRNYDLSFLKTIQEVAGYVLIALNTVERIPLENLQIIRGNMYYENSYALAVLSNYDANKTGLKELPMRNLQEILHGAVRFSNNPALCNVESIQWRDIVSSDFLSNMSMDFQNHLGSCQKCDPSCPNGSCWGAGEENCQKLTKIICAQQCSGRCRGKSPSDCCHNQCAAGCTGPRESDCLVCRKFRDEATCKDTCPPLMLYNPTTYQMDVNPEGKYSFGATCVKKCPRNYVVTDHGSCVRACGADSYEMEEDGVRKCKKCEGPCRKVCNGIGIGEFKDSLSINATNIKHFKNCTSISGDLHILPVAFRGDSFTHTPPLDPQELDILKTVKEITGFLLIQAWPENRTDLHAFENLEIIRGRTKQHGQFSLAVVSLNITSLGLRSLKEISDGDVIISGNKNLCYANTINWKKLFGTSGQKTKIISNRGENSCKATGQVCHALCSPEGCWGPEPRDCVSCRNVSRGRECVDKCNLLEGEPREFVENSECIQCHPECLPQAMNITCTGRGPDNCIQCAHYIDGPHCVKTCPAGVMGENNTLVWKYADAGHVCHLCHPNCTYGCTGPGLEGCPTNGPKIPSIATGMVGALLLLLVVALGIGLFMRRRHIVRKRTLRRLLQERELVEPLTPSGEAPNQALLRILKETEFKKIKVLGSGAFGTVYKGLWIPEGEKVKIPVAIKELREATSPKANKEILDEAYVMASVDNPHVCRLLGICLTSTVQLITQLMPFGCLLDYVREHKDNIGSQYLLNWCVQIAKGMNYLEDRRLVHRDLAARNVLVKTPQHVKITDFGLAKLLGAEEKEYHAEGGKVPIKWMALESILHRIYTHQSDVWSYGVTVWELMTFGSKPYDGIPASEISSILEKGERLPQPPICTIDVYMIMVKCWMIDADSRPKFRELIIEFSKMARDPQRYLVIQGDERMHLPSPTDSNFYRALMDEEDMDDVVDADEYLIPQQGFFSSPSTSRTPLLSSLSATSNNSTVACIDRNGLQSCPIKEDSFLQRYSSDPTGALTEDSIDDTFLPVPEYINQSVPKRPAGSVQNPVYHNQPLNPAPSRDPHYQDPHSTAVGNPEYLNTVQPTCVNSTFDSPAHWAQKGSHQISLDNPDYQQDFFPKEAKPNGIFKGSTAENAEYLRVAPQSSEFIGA

[3] = molecular target: T1, Platelet-derived growth factor receptor; experiment: Inhibition of human PDGF receptor phosphorylation; 0.1-0.6; type: protein-complex assay
Outline: (§2)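 Receptor from quiescent NIH 3T3 cell lysates (24 h in 0.5% calf serum before lysis), stimulated with 10 ng/mL PDGF for 30 min at 4 °C, then immunoprecipitated with anti-PDGF receptor antibody on Protein A beads. Compound pre-incubated 10 min at 4 °C in 50 mM Tris, 10 mM MnCl2, pH 7.5. At least two dose-response assays per compound.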

[4] = molecular target: T1, Platelet-derived growth factor receptor; experiment: Inhibition of human PDGF receptor phosphorylation; 0.1-0.25; type: protein-complex assay; outline: as §1
[5] = molecular target: T1, Platelet-derived growth factor receptor; experiment: Inhibition of isolated human PDGF receptor phosphorylation; type: protein-complex assay
[6] = molecular target: T1, Platelet-derived growth factor receptor; experiment: Inhibition of human PDGF receptor phosphorylation; 0.05-0.07; type: protein-complex assay; outline: as §1
[7] = molecular target: T1, Platelet-derived growth factor receptor; experiment: Inhibition of human PDGF receptor phosphorylation; 0.02-0.03; type: protein-complex assay; outline: as §1
[8] = molecular target: T1, Platelet-derived growth factor receptor; experiment: Inhibition of human PDGF receptor phosphorylation; 0.2-0.25; type: protein-complex assay; outline: as §1
[9] = molecular target: T1, Platelet-derived growth factor receptor; experiment: Inhibition of human PDGF receptor phosphorylation; 0.001-0.005; type: protein-complex assay; outline: as §1
[10] = molecular target: T1, Platelet-derived growth factor receptor; experiment: Inhibition of human PDGF receptor phosphorylation; 0.04-0.08; type: protein-complex assay; outline: as §1
[11] = molecular target: T1, Platelet-derived growth factor receptor; experiment: Inhibition of human PDGF receptor phosphorylation; 0.1-0.8; type: protein-complex assay; outline: as §1
[12] = molecular target: T1, Platelet-derived growth factor receptor; experiment: Inhibition of human PDGF receptor phosphorylation; 0.004-0.025; type: protein-complex assay; outline: as §1
[13] = molecular target: T1, Platelet-derived growth factor receptor; experiment: Inhibition of human PDGF receptor phosphorylation; 1-2; type: protein-complex assay; outline: as §1
[14] = molecular target: T1, Platelet-derived growth factor receptor; experiment: Inhibition of human PDGF receptor phosphorylation; 2-8; type: protein-complex assay; outline: as §1
[15] = molecular target: T1, Platelet-derived growth factor receptor; experiment: Inhibition of human PDGF receptor phosphorylation; 6-10; type: protein-complex assay
[16] = molecular target: T1, Platelet-derived growth factor receptor; experiment: Concentration required to inhibit phosphorylation of isolated human PDGF receptor by 50%; 0.3-1; type: protein-complex assay; outline: as §1
[17] = molecular target: T1, Platelet-derived growth factor receptor; experiment: Inhibition of human PDGF receptor phosphorylation; 0.02-0.08; type: protein-complex assay
[18] = molecular target: T1, Platelet-derived growth factor receptor; experiment: Inhibition of human PDGF receptor phosphorylation; 0.1-0.2; type: protein-complex assay; outline: as §1
[19] = molecular target: T1, Platelet-derived growth factor receptor; experiment: Inhibition of human PDGF receptor phosphorylation; 0.07-0.15; type: protein-complex assay
[20] = molecular target: cAMP-dependent protein kinase (PKA) (Homo sapiens, UniProt P22694+P17612+P22612); experiment: Test for the inhibition of protein kinase A; type: protein assay
[21] = molecular target: T1, Platelet-derived growth factor receptor; experiment: Inhibition of human PDGF receptor phosphorylation; 0.025-0.03; type: protein-complex assay; outline: as §1
[22] = molecular target: T1, Platelet-derived growth factor receptor; experiment: Inhibition of human PDGF receptor phosphorylation; 2-10; type: protein-complex assay; outline: as §1
[23] = molecular target: T1, Platelet-derived growth factor receptor; experiment: Inhibition of human PDGF receptor phosphorylation; 0.03-0.1; type: protein-complex assay; outline: as §2

Structure (SMILES) | IC50 [2] | IC50 [5] | also measured
COc1cc2cc(-c3cccc(F)c3)cnc2cc1OC | > 20 µM | – | IC50 [1]: 0.025 µM
COc1cc2cc(-c3c[nH]c4ccccc34)cnc2cc1OC | > 20 µM | – | IC50 [3]: 0.6 µM
COc1ccc(-c2cnc3cc(OC)c(OC)cc3c2)s1 | > 20 µM | – | IC50 [4]: 0.25 µM
COc1cc2cc(N)cnc2cc1OC | > 20 µM | > 50 µM | –
COc1ccc2ncc(-c3ccsc3)cc2c1 | > 20 µM | – | IC50 [6]: 0.07 µM
COc1ccc2cc(-c3cccnc3)cnc2c1OC | > 25 µM | > 50 µM | –
COc1cc2cc(-c3ccc(O)cc3)cnc2cc1OC | > 20 µM | – | IC50 [7]: 0.03 µM
Cc1ccc(C)c2ncc(-c3ccsc3)cc12 | > 20 µM | > 50 µM | –
c1ccc2ncc(-c3ccsc3)cc2c1 | > 20 µM | – | IC50 [8]: 0.25 µM
Cc1cc(C)c2cc(-c3ccsc3)cnc2c1 | > 20 µM | – | IC50 [9]: 0.005 µM
COc1cc2cc(-c3cccs3)cnc2cc1OC | > 20 µM | – | IC50 [10]: 0.08 µM
COc1cc2cc(-c3cccnc3)cnc2cc1OC | > 25 µM | – | IC50 [11]: 0.8 µM
Fc1cccc2ncc(-c3ccsc3)cc12 | – | 0.02 µM | –
COc1cc2cc(-c3sccc3Cl)cnc2cc1OC | > 20 µM | 1 µM | –
Fc1ccc2cc(-c3ccsc3)cnc2c1 | > 20 µM | – | IC50 [12]: 0.025 µM
COc1cc2cc(-c3ccc(OCc4ccccc4)cc3)cnc2cc1OC | > 20 µM | > 30 µM | –

Structure (SMILES) | IC50 [2] | IC50 [5] | also measured
COc1cccc(-c2cnc3cc(OC)c(OC)cc3c2)c1 | > 20 µM | – | IC50 [13]: 2 µM
COc1cc2cc(O)cnc2cc1OC | > 20 µM | ≥ 20 µM | –
c1ccc2ncc(-c3c[nH]c4ccccc34)cc2c1 | > 20 µM | – | IC50 [14]: 8 µM
COc1cc2cc(-c3ccc4ccccc4c3)cnc2cc1OC | > 20 µM | ≥ 20 µM | –
COc1cc2cc(-c3ccccc3OC)cnc2cc1OC | > 20 µM | 2 µM | –
COc1ccc2cc(-c3c[nH]c4ccccc34)cnc2c1OC | > 20 µM | > 50 µM | –
Oc1cc2cc(-c3cccnc3)cnc2cc1O | 0.5 µM | – | IC50 [15]: 10 µM
COc1cc2cc(C#CC3CCCCC3)cnc2cc1OC | > 20 µM | – | IC50 [16]: 1 µM
COc1cc2cc(NCc3ccccc3)cnc2cc1OC | > 20 µM | – | IC50 [17]: 0.08 µM
C(=C\c1cnc2ccccc2c1)/c1ccccc1 | > 20 µM | – | IC50 [18]: 0.2 µM
COc1cc2cc([N+](=O)[O-])cnc2cc1OC | > 20 µM | > 50 µM | –
COc1cc2cc(-c3ccccc3)cnc2cc1OC | > 20 µM | – | IC50 [19]: 0.15 µM
COc1cc(OC)c2cc(-c3ccsc3)cnc2c1 | > 20 µM | – | IC50 [20]: > 200 µM; IC50 [21]: 0.03 µM
COc1ccc(-c2cnc3cc(OC)c(OC)cc3c2)cc1OC | > 20 µM | – | IC50 [22]: 10 µM
COc1ccc(/C=C/c2cnc3cc(OC)c(OC)cc3c2)cc1 | > 20 µM | – | IC50 [23]: 0.1 µM
COc1cc2cc(-c3cc(OC)c(OC)c(OC)c3)cnc2cc1OC | > 20 µM | > 50 µM | –
